From ChEMBL document CHEMBL1139833, “Synthesis and metabotropic glutamate receptor activity of S-oxidized variants of (-)-4-amino-2-thiabicyclo-[3.1.0]hexane-4,6-dicarboxylate: identification of potent, selective, and orally bioavailable agonists for mGlu2/3 receptors” (J Med Chem, 2007)
Activity calls are given as the source filed them. The calls are words filed in the database; no cut-off is given here.

How the values were obtained:
[1] = target: T1, Metabotropic glutamate receptor 2 (Homo sapiens, UniProt Q14416); assay: Displacement of [3H]LY341495 from human recombinant mGluR2 in RGT cells; format: cell-based
[2] = target: T1, Metabotropic glutamate receptor 2; assay: Agonist activity at human mGluR2 assessed as effect on cAMP production in RGT cells; format: functional, cell-based
Procedure, shortened: (§1)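 cAMP second-messenger responses measured in RGT cells. These are non-neuronal AV12-664 cells coexpressing the glutamate transporter GLAST, to minimize glutamate activity, plus the recombinant human receptor (mGlu2, mGlu3 or mGlu8). Agonist EC50 determined.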

[3] = target: T2, Metabotropic glutamate receptor 3 (Homo sapiens, UniProt Q14832); assay: Displacement of [3H]LY341495 from human recombinant mGluR3 in RGT cells; format: cell-based
Procedure, shortened: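 Radioligand binding on membranes carrying recombinant human mGlu2 or mGlu3, displacing the antagonist [3H]LY341495. Ki was calculated from IC50 by the Cheng-Prusoff equation. Values are the mean of at least three separate experiments.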

[4] = target: T2, Metabotropic glutamate receptor 3; assay: Agonist activity at human mGluR3 assessed as effect on cAMP production in RGT cells; format: functional, cell-based; procedure, shortened: as §1
[5] = target: Metabotropic glutamate receptor 8 (Homo sapiens, UniProt O00222); assay: Agonist activity at human mGluR8 assessed as effect on cAMP production in RGT cells; format: functional, cell-based; procedure, shortened: as §1
[6] = target: Metabotropic glutamate receptor 7 (Homo sapiens) (UniProt Q14831); assay: Antagonist activity against human mGluR7a assessed as effect on cAMP production in RGT cells upto 100 uM; format: functional, cell-based
Procedure, shortened: (§2)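 Compounds were tested at concentrations up to 100 µM for agonist or antagonist effects. Assays used RGT cells, which are AV12-664 cells coexpressing GLAST and recombinant human mGlu1a, mGlu5a, mGlu4a or mGlu7a.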

[7] = target: Metabotropic glutamate receptor 1 (Homo sapiens) (UniProt Q13255); assay: Antagonist activity against human mGluR1a assessed as effect on cAMP production in RGT cells upto 100 uM; format: functional, cell-based; procedure, shortened: as §2
[8] = target: Metabotropic glutamate receptor 4 (Homo sapiens) (UniProt Q14833); assay: Antagonist activity against human mGluR4a assessed as effect on cAMP production in RGT cells upto 100 uM; format: functional, cell-based; procedure, shortened: as §2
[9] = target: Metabotropic glutamate receptor 5 (Homo sapiens) (UniProt P41594); assay: Antagonist activity against human mGluR5a assessed as effect on cAMP production in RGT cells upto 100 uM; format: functional, cell-based; procedure, shortened: as §2
[10] = target: Metabotropic glutamate receptor 5 (Homo sapiens) (UniProt P41594); assay: Agonist activity at human mGluR5a assessed as effect on cAMP production in RGT cells upto 100 uM; format: functional, cell-based; procedure, shortened: as §2
[11] = target: Metabotropic glutamate receptor 7 (Homo sapiens) (UniProt Q14831); assay: Agonist activity at human mGluR7a assessed as effect on cAMP production in RGT cells upto 100 uM; format: functional, cell-based; procedure, shortened: as §2
[12] = target: Metabotropic glutamate receptor 1 (Homo sapiens) (UniProt Q13255); assay: Agonist activity at human mGluR1a assessed as effect on cAMP production in RGT cells upto 100 uM; format: functional, cell-based; procedure, shortened: as §2
[13] = target: Metabotropic glutamate receptor 4 (Homo sapiens) (UniProt Q14833); assay: Agonist activity at human mGluR4a assessed as effect on cAMP production in RGT cells upto 100 uM; format: functional, cell-based; procedure, shortened: as §2
Rattus norvegicus [14] = assay: Impairment of rotarod performance in Sprague-Dawley rat at 3 mg/kg, po after 2 hrs; format: functional, organism-based; design: dose 3 mg/kg
Procedure, shortened: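 Fasted Sprague-Dawley rats were trained on a rotorod at 4 rpm over four trials. Rats holding on for 60 s were retested 30 min before dosing, then given oral drug or vehicle. They were tested again 2 h later for up to 60 s. Read-out is mean seconds on the rod, n=8 per group.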

Rattus norvegicus [15] = assay: Reduction of PCP-induced ambulations in Sprague-Dawley rat at 10 mg/kg, po; format: functional; design: scale not given: the % may be the effect or the level left
Procedure, shortened: (§3)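 Male Sprague-Dawley rats (225-274 g) fasted 12-18 h and habituated 30 min to the test cage. Test drug or vehicle was given orally 2 h before PCP (5 mg/kg s.c.) or 0.9% NaCl. Horizontal photobeam breaks were counted over 60 min, n=8-13 per group.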

[16] = AUC (0-24h) in Fischer 344 rat at 10 mg/kg, po; format: ADME, organism-based, Plasma; design: time < 24 hr, dose 10 mg/kg, route oral; conditions: Fischer 344, rat, plasma
Procedure, shortened: (§4)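 Male Fischer 344 rats fasted overnight, food returned 4 h post dose, water ad libitum. Doses were in water brought to pH 7 with NaOH, given i.v. (2.5 or 10 mg/kg) or p.o. (10 mg/kg). Nine rats per dose group, three per time point, with blood taken over 0.08–24 h. Plasma measured by LC/MS/MS.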

Rattus norvegicus [17] = assay: Cmax in Fischer 344 rat at 10 mg/kg, po; format: ADME, organism-based; design: dose 10 mg/kg, route oral; conditions: in vivo; procedure, shortened: as §4
[18] = Plasma concentration in Fischer 344 rat after 3 hrs; format: ADME, organism-based
Procedure, shortened: (§5)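 Plasma levels in fasted male Fischer 344 rats after a 10 mg/kg oral dose in pH 7 water (NaOH), quantified by positive-ion electrospray LC/MS/MS. Main protocol sampled at 0.08/0.25–24 h, n=3 rats per time point. A variant oral-only arm used n=6 rats with samples at 0.5, 1, 2, 3, 4 and 6 h.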

[19] = Tmax in Fischer 344 rat at 2.5 mg/kg, iv; format: ADME, organism-based; design: dose 2.5 mg/kg, route intravenous; conditions: in vivo; procedure, shortened: as §4
[20] = Oral bioavailability in Fischer 344 rat at 10 mg/kg, po; format: ADME, organism-based; conditions: in vivo; procedure, shortened: as §4
Rattus norvegicus [21] = assay: Inhibition of PCP-induced ambulations in Sprague-Dawley rat after oral administration; format: functional; procedure, shortened: as §3
[22] = Plasma concentration in Fischer 344 rat after 8 hrs; format: ADME, organism-based; procedure, shortened: as §5
[23] = Plasma concentration in Fischer 344 rat after 1 hr; format: ADME, organism-based; procedure, shortened: as §5
Rattus norvegicus [24] = assay: Cmax in Fischer 344 rat at 2.5 mg/kg, iv; format: ADME, organism-based; design: dose 2.5 mg/kg, route intravenous; conditions: in vivo; procedure, shortened: as §4
[25] = Tmax in Fischer 344 rat at 10 mg/kg, po; format: ADME, organism-based; design: dose 10 mg/kg, route oral; conditions: Fischer 344, rat, in vivo; procedure, shortened: as §4
[26] = AUC (0-24h) in Fischer 344 rat at 2.5 mg/kg, iv; format: ADME, organism-based; design: time < 24 hr, dose 2.5 mg/kg, route intravenous; conditions: plasma; procedure, shortened: as §4
Rattus norvegicus [27] = assay: AUC (0-24h) in Fischer 344 rat at 10 mg/kg, po; conditions: in vivo
Rattus norvegicus [28] = assay: Reduction of PCP-induced ambulations in Sprague-Dawley rat at 3 mg/kg, po; format: functional; design: scale not given: the % may be the effect or the level left; procedure, shortened: as §3

Sequence of Metabotropic glutamate receptor 4 (Homo sapiens) (Q14833 whole entry): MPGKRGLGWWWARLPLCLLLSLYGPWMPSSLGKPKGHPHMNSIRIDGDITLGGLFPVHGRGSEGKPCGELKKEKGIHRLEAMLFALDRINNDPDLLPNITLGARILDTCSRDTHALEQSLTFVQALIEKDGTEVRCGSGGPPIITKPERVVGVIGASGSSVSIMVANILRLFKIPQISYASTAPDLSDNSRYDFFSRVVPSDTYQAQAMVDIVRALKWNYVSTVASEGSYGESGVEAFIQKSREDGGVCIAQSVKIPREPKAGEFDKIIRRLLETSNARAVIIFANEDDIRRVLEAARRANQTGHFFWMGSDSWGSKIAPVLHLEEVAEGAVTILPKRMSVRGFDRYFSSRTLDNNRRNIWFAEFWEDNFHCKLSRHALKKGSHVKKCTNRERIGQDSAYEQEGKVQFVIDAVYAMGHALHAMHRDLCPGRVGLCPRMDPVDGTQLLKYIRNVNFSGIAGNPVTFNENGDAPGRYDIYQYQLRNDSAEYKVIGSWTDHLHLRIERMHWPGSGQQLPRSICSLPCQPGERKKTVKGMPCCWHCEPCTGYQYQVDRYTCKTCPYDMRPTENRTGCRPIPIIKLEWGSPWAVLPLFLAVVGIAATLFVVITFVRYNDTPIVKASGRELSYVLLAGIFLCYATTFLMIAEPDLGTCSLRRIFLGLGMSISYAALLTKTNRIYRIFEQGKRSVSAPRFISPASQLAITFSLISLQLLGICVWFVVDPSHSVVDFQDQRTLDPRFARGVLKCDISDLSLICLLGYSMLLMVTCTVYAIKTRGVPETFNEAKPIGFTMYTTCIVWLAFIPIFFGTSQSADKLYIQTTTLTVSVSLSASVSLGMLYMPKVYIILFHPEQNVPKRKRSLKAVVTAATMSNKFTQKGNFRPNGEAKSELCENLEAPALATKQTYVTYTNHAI
Sequence of Metabotropic glutamate receptor 1 (Homo sapiens) (Q13255 19-1194 limits assumed): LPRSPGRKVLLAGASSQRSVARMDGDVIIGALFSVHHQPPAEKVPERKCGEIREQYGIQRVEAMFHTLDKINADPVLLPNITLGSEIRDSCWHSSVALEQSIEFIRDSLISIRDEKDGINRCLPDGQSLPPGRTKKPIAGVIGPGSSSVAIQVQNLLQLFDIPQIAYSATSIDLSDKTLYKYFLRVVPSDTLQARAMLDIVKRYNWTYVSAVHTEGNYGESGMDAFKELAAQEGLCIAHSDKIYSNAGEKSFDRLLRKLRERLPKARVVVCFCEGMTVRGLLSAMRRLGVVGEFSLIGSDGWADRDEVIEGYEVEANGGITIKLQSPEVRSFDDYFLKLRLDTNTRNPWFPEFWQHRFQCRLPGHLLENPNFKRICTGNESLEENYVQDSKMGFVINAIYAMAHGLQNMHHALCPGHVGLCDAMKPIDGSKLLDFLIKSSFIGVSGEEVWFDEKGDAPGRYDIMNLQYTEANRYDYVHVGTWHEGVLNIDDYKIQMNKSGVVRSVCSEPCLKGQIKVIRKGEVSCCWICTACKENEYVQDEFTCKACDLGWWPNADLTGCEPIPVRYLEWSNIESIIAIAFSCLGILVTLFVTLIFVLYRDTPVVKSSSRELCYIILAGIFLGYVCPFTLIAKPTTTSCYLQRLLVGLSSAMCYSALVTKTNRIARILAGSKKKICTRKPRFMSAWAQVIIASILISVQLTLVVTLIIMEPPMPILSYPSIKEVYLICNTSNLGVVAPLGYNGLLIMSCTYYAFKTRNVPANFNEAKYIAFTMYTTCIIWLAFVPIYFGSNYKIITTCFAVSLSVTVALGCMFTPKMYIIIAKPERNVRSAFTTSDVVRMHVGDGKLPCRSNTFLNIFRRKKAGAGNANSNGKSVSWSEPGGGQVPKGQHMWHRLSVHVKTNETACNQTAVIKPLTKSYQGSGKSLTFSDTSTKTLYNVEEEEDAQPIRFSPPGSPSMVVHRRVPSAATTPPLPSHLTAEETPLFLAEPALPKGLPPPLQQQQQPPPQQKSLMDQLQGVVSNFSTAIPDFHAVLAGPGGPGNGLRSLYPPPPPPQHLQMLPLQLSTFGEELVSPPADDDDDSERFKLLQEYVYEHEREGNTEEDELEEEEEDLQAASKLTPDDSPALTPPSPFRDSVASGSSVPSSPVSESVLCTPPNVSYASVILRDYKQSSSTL
T1 sequence (Q14416 whole entry): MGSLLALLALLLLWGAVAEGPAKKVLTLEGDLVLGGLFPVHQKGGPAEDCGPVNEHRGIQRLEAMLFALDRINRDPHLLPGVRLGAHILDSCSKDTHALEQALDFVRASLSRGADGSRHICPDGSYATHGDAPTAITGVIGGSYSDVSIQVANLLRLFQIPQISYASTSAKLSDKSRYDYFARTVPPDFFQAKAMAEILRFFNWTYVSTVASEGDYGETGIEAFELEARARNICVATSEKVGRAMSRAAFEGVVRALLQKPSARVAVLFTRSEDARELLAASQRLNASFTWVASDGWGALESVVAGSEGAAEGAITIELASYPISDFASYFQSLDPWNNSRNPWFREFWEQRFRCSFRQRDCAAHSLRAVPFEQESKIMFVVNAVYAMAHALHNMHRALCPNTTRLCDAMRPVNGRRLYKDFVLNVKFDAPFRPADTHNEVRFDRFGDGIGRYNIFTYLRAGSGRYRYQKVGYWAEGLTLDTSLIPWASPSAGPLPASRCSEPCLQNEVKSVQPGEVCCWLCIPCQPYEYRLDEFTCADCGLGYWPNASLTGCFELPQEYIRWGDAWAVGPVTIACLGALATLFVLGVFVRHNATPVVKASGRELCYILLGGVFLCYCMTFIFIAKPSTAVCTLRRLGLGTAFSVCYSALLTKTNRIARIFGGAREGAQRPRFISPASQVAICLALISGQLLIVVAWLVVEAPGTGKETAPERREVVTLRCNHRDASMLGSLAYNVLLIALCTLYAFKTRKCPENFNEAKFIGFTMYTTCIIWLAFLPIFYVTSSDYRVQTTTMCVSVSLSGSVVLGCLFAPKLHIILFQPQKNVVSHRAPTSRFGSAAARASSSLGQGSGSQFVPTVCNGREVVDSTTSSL
Sequence of Metabotropic glutamate receptor 5 (Homo sapiens) (P41594 21-1212 limits assumed): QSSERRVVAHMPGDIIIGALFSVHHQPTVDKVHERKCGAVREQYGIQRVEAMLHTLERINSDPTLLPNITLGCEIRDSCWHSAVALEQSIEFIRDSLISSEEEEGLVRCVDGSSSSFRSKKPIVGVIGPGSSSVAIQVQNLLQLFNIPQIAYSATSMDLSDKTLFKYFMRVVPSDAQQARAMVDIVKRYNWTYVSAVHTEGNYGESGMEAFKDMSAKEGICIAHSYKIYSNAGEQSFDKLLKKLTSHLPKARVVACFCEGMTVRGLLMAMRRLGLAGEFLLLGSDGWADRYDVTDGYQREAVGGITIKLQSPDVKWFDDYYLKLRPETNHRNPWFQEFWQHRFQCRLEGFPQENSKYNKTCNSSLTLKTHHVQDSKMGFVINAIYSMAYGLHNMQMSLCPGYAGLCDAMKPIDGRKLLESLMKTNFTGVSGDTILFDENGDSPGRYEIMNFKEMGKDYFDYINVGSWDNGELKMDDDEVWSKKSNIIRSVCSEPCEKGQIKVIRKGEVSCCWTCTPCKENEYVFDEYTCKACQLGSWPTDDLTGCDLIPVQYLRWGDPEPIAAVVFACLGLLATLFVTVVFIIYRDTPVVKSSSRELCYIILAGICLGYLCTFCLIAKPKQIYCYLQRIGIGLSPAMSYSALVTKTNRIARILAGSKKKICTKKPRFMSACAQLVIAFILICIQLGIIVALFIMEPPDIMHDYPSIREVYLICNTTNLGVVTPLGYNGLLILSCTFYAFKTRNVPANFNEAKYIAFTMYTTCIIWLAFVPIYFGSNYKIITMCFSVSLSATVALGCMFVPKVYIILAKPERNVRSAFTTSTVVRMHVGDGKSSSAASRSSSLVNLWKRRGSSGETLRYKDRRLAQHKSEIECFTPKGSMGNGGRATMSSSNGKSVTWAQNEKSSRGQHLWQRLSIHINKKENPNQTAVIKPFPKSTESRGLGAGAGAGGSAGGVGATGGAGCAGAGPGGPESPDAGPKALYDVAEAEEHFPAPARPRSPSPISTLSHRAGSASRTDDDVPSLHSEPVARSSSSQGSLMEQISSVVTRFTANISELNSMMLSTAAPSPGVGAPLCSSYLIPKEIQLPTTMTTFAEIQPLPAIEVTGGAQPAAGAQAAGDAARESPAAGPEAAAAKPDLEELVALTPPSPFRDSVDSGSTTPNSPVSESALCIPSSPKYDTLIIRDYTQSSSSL
Sequence of Metabotropic glutamate receptor 7 (Homo sapiens) (Q14831 whole entry): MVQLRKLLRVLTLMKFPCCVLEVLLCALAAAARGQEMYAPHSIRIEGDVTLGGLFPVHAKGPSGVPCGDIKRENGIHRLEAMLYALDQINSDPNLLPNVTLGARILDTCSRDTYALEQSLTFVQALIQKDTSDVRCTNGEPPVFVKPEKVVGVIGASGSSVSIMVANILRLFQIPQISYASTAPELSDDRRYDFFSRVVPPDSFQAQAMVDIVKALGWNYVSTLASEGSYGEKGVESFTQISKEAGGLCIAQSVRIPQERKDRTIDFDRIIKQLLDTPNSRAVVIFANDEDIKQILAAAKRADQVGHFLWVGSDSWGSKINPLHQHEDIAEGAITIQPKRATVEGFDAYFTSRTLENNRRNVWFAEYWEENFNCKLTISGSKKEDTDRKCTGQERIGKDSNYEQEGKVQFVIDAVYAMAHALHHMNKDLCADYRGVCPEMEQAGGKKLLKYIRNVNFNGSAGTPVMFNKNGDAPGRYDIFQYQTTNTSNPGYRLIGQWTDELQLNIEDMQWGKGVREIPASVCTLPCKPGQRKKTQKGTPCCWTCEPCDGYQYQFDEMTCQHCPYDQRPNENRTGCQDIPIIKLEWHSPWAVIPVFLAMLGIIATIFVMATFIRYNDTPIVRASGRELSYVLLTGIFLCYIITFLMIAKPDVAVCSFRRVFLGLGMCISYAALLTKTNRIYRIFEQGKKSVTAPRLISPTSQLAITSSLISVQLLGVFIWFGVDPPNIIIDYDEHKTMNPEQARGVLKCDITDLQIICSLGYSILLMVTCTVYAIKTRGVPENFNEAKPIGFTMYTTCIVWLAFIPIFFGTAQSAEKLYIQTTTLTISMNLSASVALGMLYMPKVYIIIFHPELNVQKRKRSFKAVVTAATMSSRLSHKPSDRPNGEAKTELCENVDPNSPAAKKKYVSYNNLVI

Structure (SMILES)	EC50 [2]	Ki [3]	EC50 [4]	EC50 [5]	Activity [6]	Activity [7]	Activity [8]	Activity [9]	Activity [10]	Activity [11]	Activity [12]	Activity [13]	further results
N[C@@]1(C(=O)O)C[S+]([O-])[C@H]2[C@H](C(=O)O)[C@H]21 (stereo in doubt; (-)-10) [listing 1 of 2 here]	18.1 nM	447 nM	210 nM	> 100000 nM									Ki [1]: 508 nM
N[C@@]1(C(=O)O)C[S+]([O-])[C@H]2[C@H](C(=O)O)[C@H]21 (stereo in doubt; (-)-11)					inactive	inactive	inactive	inactive					
N[C@@]1(C(=O)O)C[S+]([O-])[C@H]2[C@H](C(=O)O)[C@H]21 (stereo in doubt; (-)-10) [listing 2 of 2 here]					inactive	inactive	inactive	inactive	inactive	inactive	inactive	inactive	
N[C@@]1(C(=O)O)C[S+]([O-])[C@H]2[C@H](C(=O)O)[C@H]21 (stereo in doubt; (+)-11)					inactive	inactive	inactive	inactive	inactive	inactive	inactive	inactive	Activity (Rattus norvegicus [14]): Active
N[C@@]1(C(=O)O)CS(=O)(=O)[C@H]2[C@H](C(=O)O)[C@H]21 [LY404039]	23.4 nM	92 nM	48 nM	47800 nM	inactive	inactive	inactive	inactive	inactive	inactive	inactive	inactive	Activity (Rattus norvegicus [15]): 91%; AUC(0-t) at 24 h [16]: 7200 ng·h/mL; Cmax (Rattus norvegicus [17]): 4000 ng/mL; concentration at 3 h [18]: > 500 ng/mL; Tmax [19]: 0 h; bioavailability [20]: 63%; ED50 (Rattus norvegicus [21]): 2.5 mg/kg; concentration at 8 h [22]: < 10 ng/mL; concentration at 1 h [23]: 4000 ng/mL; Cmax (Rattus norvegicus [24]): 7500 ng/mL; Tmax [25]: 1 h; AUC(0-t) at 24 h [26]: 2900 ng·h/mL; AUC (Rattus norvegicus [27]): 7.2 µg/mL; Activity (Rattus norvegicus [28]): 91%
